Assay results published in ChEMBL document CHEMBL3865799, “Synthesis of a series of novel dihydroartemisinin monomers and dimers containing chalcone as a linker and their anticancer activity” (Eur J Med Chem, 2016).

Tests used:
[1] = Cytotoxicity against human HepG2 cells assessed as cell growth inhibition after 48 hrs by MTT assay; format: functional, cell-based; conditions: HepG2, 48 h
Procedure, shortened: (§1)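 Adherent lines at 70–75% confluence, grown at 37 °C in 5% CO2 with 10% FCS. Exposed 48 h to compound in DMSO (vehicle <0.2% v/v). MTT dye added 3 h before termination; formazan dissolved in DMSO, OD 570 nm with 620 nm reference. Growth inhibition expressed as % of untreated; IC50 taken from the dose series.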

[2] = Cytotoxicity against human MIAPaCa2 cells assessed as cell growth inhibition at 30 uM after 48 hrs by MTT assay; format: functional; conditions: MIA PaCa-2, 48 h, read-out: GI; procedure, shortened: as §1
HL-60 [3] = assay: Induction of apoptosis in human HL60 cells assessed as loss of mitochondrial membrane potential at 0.2 uM after 24 hrs by Rh123 dye-based FACS analysis (reference value: 5%); format: functional
[4] = Cytotoxicity against human PC3 cells assessed as cell growth inhibition after 48 hrs by MTT assay; format: functional, cell-based; conditions: PC-3, 48 h
Procedure, shortened: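 Exposed 48 h to compound in DMSO (vehicle <0.2% v/v). MTT dye added 3 h before termination; formazan dissolved in DMSO, OD 570 nm with 620 nm reference. Growth inhibition expressed as % of untreated; IC50 taken from the dose series.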

[5] = Cytotoxicity against human PC3 cells assessed as cell growth inhibition at 50 uM after 48 hrs by MTT assay; format: functional; conditions: PC-3, 48 h, read-out: GI; procedure, shortened: as §1
[6] = Cell cycle arrest in human HL60 cells assessed as accumulation at G2 phase at 5 uM after 24 hrs by propidium iodide-DNA fluorescence based FACS analysis (reference value: 1 %); format: functional; conditions: HL-60
Procedure, shortened: (§2)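 HL-60 cells seeded at 0.5 × 10^6 cells/ml, exposed 24 h to compound (DMSO vehicle, <0.2% v/v). Pelleted at 400×g, PBS-washed, fixed in 70% ethanol at 4 °C overnight. RNase A treatment at 37 °C for 1.30 h, then propidium iodide staining for 20 min. Flow cytometry on 10,000 events, FL2-A vs FL2-W; subG0 (apoptotic) and phase populations gated.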

[7] = Cell cycle arrest in human HL60 cells assessed as accumulation at G1 phase at 5 uM after 24 hrs by propidium iodide-DNA fluorescence based FACS analysis (reference value: 46 %); format: functional; conditions: HL-60; procedure, shortened: as §2
HepG2 = assay: Selectivity index, ratio of IC50 for African green monkey Vero cells to IC50 for human HepG2 cells; format: functional
Procedure, shortened: (§3)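 Suspension cells were seeded at 1.5 × 10^4 per well and adherent lines at 70–75% confluence, then exposed to a range of concentrations. MTT was added 3 h before the end, formazan dissolved in DMSO, and OD read at 570 nm (reference 620 nm). Growth inhibition was taken relative to untreated cells. IC50 came from the MTT data; SI = IC50 in Vero cells / IC50 in the tumour line.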

Vero [8] = assay: Selectivity index, ratio of IC50 for African green monkey Vero cells to IC50 for human PC3 cells; format: functional; procedure, shortened: as §3
HL-60 [9] = assay: Induction of apoptosis in human HL60 cells assessed as loss of mitochondrial membrane potential at 5 uM after 24 hrs by Rh123 dye-based FACS analysis (reference value: 5%); format: functional
Vero [10] = assay: Selectivity index, ratio of IC50 for African green monkey Vero cells to IC50 for human HL60 cells; format: functional; procedure, shortened: as §3
HL-60 [11] = assay: Induction of apoptosis in human HL60 cells assessed as loss of mitochondrial membrane potential at 0.5 uM after 24 hrs by Rh123 dye-based FACS analysis (reference value: 5%); format: functional
[12] = Cytotoxicity against human MIAPaCa2 cells assessed as cell growth inhibition after 48 hrs by MTT assay; format: functional, cell-based; conditions: MIA PaCa-2, 48 h; procedure, shortened: as §1
[13] = Cytotoxicity against human LS180 cells assessed as cell growth inhibition at 50 uM after 48 hrs by MTT assay; format: functional; conditions: LS180, 48 h, read-out: GI; procedure, shortened: as §1
[14] = Cell cycle arrest in human HL60 cells assessed as accumulation at subG0 phase at 0.5 uM after 24 hrs by propidium iodide-DNA fluorescence based FACS analysis (reference value: 5 %); format: functional; conditions: HL-60; procedure, shortened: as §2
[15] = Cell cycle arrest in human HL60 cells assessed as accumulation at G1 phase at 1 uM after 24 hrs by propidium iodide-DNA fluorescence based FACS analysis (reference value: 46 %); format: functional; conditions: HL-60; procedure, shortened: as §2
Vero [16] = assay: Selectivity index, ratio of IC50 for African green monkey Vero cells to IC50 for human MIAPaCa2 cells; format: functional; procedure, shortened: as §3
[17] = Cell cycle arrest in human HL60 cells assessed as accumulation at S phase at 0.5 uM after 24 hrs by propidium iodide-DNA fluorescence based FACS analysis (reference value: 53 %); format: functional; conditions: HL-60; procedure, shortened: as §2
[18] = Cell cycle arrest in human HL60 cells assessed as accumulation at G2 phase at 0.5 uM after 24 hrs by propidium iodide-DNA fluorescence based FACS analysis (reference value: 1 %); format: functional; conditions: HL-60; procedure, shortened: as §2
[19] = Cytotoxicity against human HepG2 cells assessed as cell growth inhibition at 50 uM after 48 hrs by MTT assay; format: functional; conditions: HepG2, 48 h, read-out: GI; procedure, shortened: as §1
[20] = Cell cycle arrest in human HL60 cells assessed as accumulation at S phase at 5 uM after 24 hrs by propidium iodide-DNA fluorescence based FACS analysis (reference value: 53 %); format: functional; conditions: HL-60; procedure, shortened: as §2
[21] = Selectivity index, ratio of IC50 for African green monkey Vero cells to IC50 for human LS180 cells; format: functional; procedure, shortened: as §3
[22] = Cell cycle arrest in human HL60 cells assessed as accumulation at S phase at 1 uM after 24 hrs by propidium iodide-DNA fluorescence based FACS analysis (reference value: 53 %); format: functional; conditions: HL-60; procedure, shortened: as §2
[23] = Cytotoxicity against human HL60 cells assessed as cell growth inhibition after 48 hrs by MTT assay; format: functional, cell-based; conditions: HL-60, 48 h
Procedure, shortened: (§4)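 HL-60 suspension cells, 1.5 × 10^4 per well, grown at 37 °C in 5% CO2 with 10% FCS. Treated 48 h with compound in DMSO (vehicle <0.2% v/v). MTT added 3 h before the end. Formazan dissolved in DMSO and read at 570 nm (reference 620 nm). % growth inhibition computed against untreated cells; IC50 taken from the concentration series.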

[24] = Cell cycle arrest in human HL60 cells assessed as accumulation at subG0 phase at 5 uM after 24 hrs by propidium iodide-DNA fluorescence based FACS analysis (reference value: 5 %); format: functional; conditions: HL-60; procedure, shortened: as §2
[25] = Cell cycle arrest in human HL60 cells assessed as accumulation at G2 phase at 0.2 uM after 24 hrs by propidium iodide-DNA fluorescence based FACS analysis (reference value: 1 %); format: functional; conditions: HL-60; procedure, shortened: as §2
[26] = Cytotoxicity against human HL60 cells assessed as cell growth inhibition at 1 uM after 48 hrs by MTT assay; format: functional; conditions: HL-60, 48 h, read-out: GI; procedure, shortened: as §4
[27] = Cell cycle arrest in human HL60 cells assessed as accumulation at G2 phase at 1 uM after 24 hrs by propidium iodide-DNA fluorescence based FACS analysis (reference value: 1 %); format: functional; conditions: HL-60; procedure, shortened: as §2
[28] = Cytotoxicity against human HL60 cells assessed as cell growth inhibition at 0.5 uM after 48 hrs by MTT assay; format: functional; conditions: HL-60, 48 h, read-out: GI; procedure, shortened: as §4

SMILES | IC50 [1] [µM] | inhibition of growth at 30 µM [2] [%] | Activity (HL-60 [3]) [%] | IC50 [4] [µM] | inhibition of growth at 50 µM [5] [%] | Activity [6] [%] | Activity [7] [%] | Ratio IC50 (HepG2) | Ratio IC50 (Vero [8]) | Activity (HL-60 [9]) [%] | Ratio IC50 (Vero [10]) | Activity (HL-60 [11]) [%] | IC50 [12] [µM] | inhibition of growth at 50 µM [13] [%] | Activity [14] [%] | Activity [15] [%] | Ratio IC50 (Vero [16]) | Activity [17] [%] | Activity [18] [%] | inhibition of growth at 50 µM [19] [%] | other results
C[C@H]1[C@@H](O)O[C@@H]2O[C@@]3(C)CC[C@H]4[C@H](C)CC[C@@H]1[C@@]24OO3 [ARTENIMOL] | 29 | 58 | 8 | > 100 | 43 | 5 | 75 | 1.81 | 25 | 41 | 63 | 20 | 58 | 42 | 8 | 62 | 12 | 37 | 5 | 39 | Activity [20]: 20%; Ratio IC50 [21]: 19; Activity [22]: 34%; IC50 [23]: 2000 nM; Activity [24]: 27%; Activity [25]: 2%; inhibition of growth at 1 µM [26]: 48.1%; Activity [27]: 4%; inhibition of growth at 0.5 µM [28]: 36%
C[C@H]1[C@@H](OCCOc2cccc(C(=O)/C=C/c3ccc(O)cc3)c2)O[C@@H]2O[C@@]3(C)CC[C@H]4[C@H](C)CC[C@@H]1[C@@]24OO3 | 15 | 37.8 to 77.4 | 7 | 18 | 87.9 | 16 | 64 | 55 | 80 | 58 | 180 | 34 | 39 | 35.2 | 9 | 52 | 32 | 38 | 8 | 33.2 to 64.5 | Activity [20]: 20%; Ratio IC50 [21]: >200; Activity [22]: 29%; IC50 [23]: 400 nM; Activity [24]: 70%; Activity [25]: 6%; inhibition of growth at 1 µM [26]: 57%; Activity [27]: 19%; inhibition of growth at 0.5 µM [28]: 52.9%
C[C@H]1[C@@H](OCCOc2ccc(/C=C/C(=O)c3ccc(O)cc3)cc2)O[C@@H]2O[C@@]3(C)CC[C@H]4[C@H](C)CC[C@@H]1[C@@]24OO3 | 7 | 68.3 to 86.8 | 9 | 14 | 88.9 | 10 | 55 | 450 | 82 | 61 | 240 | 27 | 22 | 75.2 | 28 | 14 | 88 | 32 | 9 | 55.2 to 82.3 | Activity [20]: 35%; Ratio IC50 [21]: 96; Activity [22]: 70%; IC50 [23]: 300 nM; Activity [24]: 95%; Activity [25]: 5%; inhibition of growth at 1 µM [26]: 78.8%; Activity [27]: 16%; inhibition of growth at 0.5 µM [28]: 58.2%
